Test results published in ChEMBL document CHEMBL4393724, “Betulin-1,4-quinone hybrids: Synthesis, anticancer activity and molecular docking study with NQO1 enzyme” (Eur J Med Chem, 2019).
Calls of active or inactive are those of the source. The rule behind the calls is not given here.

What was measured:
[1] = biological target: NAD(P)H dehydrogenase [quinone] 1 (Homo sapiens) (UniProt P15559); assay: Inhibition of NQO1 in human MCF7 cells assessed as increase in CDKN1A expression at 0.5 times of IC50 incubated for 24 hrs by RT-PCR; type: cell-based
Procedure, shortened: (§1)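 Cultured cells were exposed for 24 h to compound at half its IC50. Transcription of H3, TP53, CDKN1A, BAX and BCL-2 was quantified by real-time RT-qPCR with SYBR Green as mRNA copy numbers and compared with untreated control. The BAX/BCL-2 ratio was calculated from the mRNA copies.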

[2] = biological target: NAD(P)H dehydrogenase [quinone] 1 (Homo sapiens) (UniProt P15559); assay: Inhibition of NQO1 in human MCF7 cells assessed as increase in TP53 expression at 0.5 times of IC50 incubated for 24 hrs by RT-PCR; type: cell-based; procedure, shortened: as §1
C32 [3] = assay: Induction of apoptosis in human C32 cells assessed as increase in BAX/Bcl2 expression at 0.5 times of IC50 incubated for 24 hrs by RT-PCR relative to control; type: functional; procedure, shortened: as §1
T47D = assay: Antiproliferative activity against human T47D cells assessed as reduction in cell viability incubated for 72 hrs by WST1 assay; type: functional, cell-based; conditions: Homo sapiens, T47D, 72 h; read-out: IC50
[4] = biological target: NAD(P)H dehydrogenase [quinone] 1 (Homo sapiens) (UniProt P15559); assay: Inhibition of NQO1 in human MCF7 cells assessed as decrease in histone H3 expression at 0.5 times of IC50 incubated for 24 hrs by RT-PCR; type: cell-based; procedure, shortened: as §1
[5] = biological target: NAD(P)H dehydrogenase [quinone] 1 (Homo sapiens) (UniProt P15559); assay: Inhibition of NQO1 in human C32 cells assessed as increase in BAX expression at 0.5 times of IC50 incubated for 24 hrs by RT-PCR; type: cell-based; procedure, shortened: as §1
MCF7 [6] = assay: Antiproliferative activity against human MCF7 cells assessed as reduction in cell viability incubated for 72 hrs by WST1 assay; type: functional, cell-based; conditions: Homo sapiens, MCF7, 72 h; read-out: IC50
Procedure, shortened: (§2)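 Cells held at 37 °C under 5% CO2 and seeded at 5 × 10^4 cells/well in DMEM with 10% FCS plus streptomycin and penicillin. Compounds were dissolved in DMSO and exposed for 72 h. WST-1 formazan was read at 450 nm. IC50 was derived from the mean ± SD of at least three independent experiments run in triplicate. Cisplatin served as reference.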

[7] = biological target: NAD(P)H dehydrogenase [quinone] 1 (Homo sapiens) (UniProt P15559); assay: Inhibition of NQO1 in human A549 cells assessed as decrease in of histone H3 expression at 0.5 times of IC50 incubated for 24 hrs by RT-PCR; type: cell-based; procedure, shortened: as §1
[8] = biological target: NAD(P)H dehydrogenase [quinone] 1 (Homo sapiens) (UniProt P15559); assay: Inhibition of NQO1 in human C32 cells assessed as increase in TP53 expression at 0.5 times of IC50 incubated for 24 hrs by RT-PCR; type: cell-based; procedure, shortened: as §1
MCF7 [9] = assay: Induction of apoptosis in human MCF7 cells assessed as increase in BAX/Bcl2 expression at 0.5 times of IC50 incubated for 24 hrs by RT-PCR; type: functional, cell-based; procedure, shortened: as §1
COLO-829 = assay: Antiproliferative activity against human COLO829 cells assessed as reduction in cell viability incubated for 72 hrs by WST1 assay; type: functional, cell-based; conditions: Homo sapiens, COLO-829, 72 h; read-out: IC50
[10] = biological target: NAD(P)H dehydrogenase [quinone] 1 (Homo sapiens) (UniProt P15559); assay: Inhibition of NQO1 in human C32 cells assessed as increase in CDKN1A expression at 0.5 times of IC50 incubated for 24 hrs by RT-PCR; type: cell-based; procedure, shortened: as §1
A549 [11] = assay: Induction of apoptosis in human A549 cells assessed as increase in BAX/Bcl2 expression at 0.5 times of IC50 incubated for 24 hrs by RT-PCR; type: functional, cell-based; procedure, shortened: as §1
A549 [12] = assay: Antiproliferative activity against human A549 cells assessed as reduction in cell viability incubated for 72 hrs by WST1 assay; type: functional, cell-based; conditions: Homo sapiens, A549, 72 h; read-out: IC50; procedure, shortened: as §2
[13] = biological target: NAD(P)H dehydrogenase [quinone] 1 (Homo sapiens) (UniProt P15559); assay: Inhibition of NQO1 in human C32 cells assessed as decrease in histone H3 expression at 0.5 times of IC50 incubated for 24 hrs by RT-PCR; type: cell-based; procedure, shortened: as §1
C32 [14] = assay: Antiproliferative activity against human C32 cells assessed as reduction in cell viability incubated for 72 hrs by WST1 assay; type: functional, cell-based; conditions: Homo sapiens, C32, 72 h; read-out: IC50; procedure, shortened: as §2
[15] = biological target: NAD(P)H dehydrogenase [quinone] 1 (Homo sapiens) (UniProt P15559); assay: Inhibition of NQO1 in human A549 cells assessed as effect on Bcl2 expression at 0.5 times of IC50 incubated for 24 hrs by RT-PCR; type: cell-based; procedure, shortened: as §1
[16] = biological target: NAD(P)H dehydrogenase [quinone] 1 (Homo sapiens) (UniProt P15559); assay: Inhibition of NQO1 in human MCF7 cells assessed as effect on Bcl2 expression at 0.5 times of IC50 incubated for 24 hrs by RT-PCR; type: cell-based; procedure, shortened: as §1
[17] = biological target: NAD(P)H dehydrogenase [quinone] 1 (Homo sapiens) (UniProt P15559); assay: Inhibition of NQO1 in human MCF7 cells assessed as increase in BAX expression at 0.5 times of IC50 incubated for 24 hrs by RT-PCR; type: cell-based; procedure, shortened: as §1
[18] = biological target: NAD(P)H dehydrogenase [quinone] 1 (Homo sapiens) (UniProt P15559); assay: Inhibition of NQO1 in human A549 cells assessed as increase in CDKN1A expression at 0.5 times of IC50 incubated for 24 hrs by RT-PCR; type: cell-based; procedure, shortened: as §1
MDA-MB-231 = assay: Antiproliferative activity against human MDA-MB-231 cells assessed as reduction in cell viability incubated for 72 hrs by WST1 assay; type: functional, cell-based
SNB-19 = assay: Antiproliferative activity against human SNB19 cells assessed as reduction in cell viability incubated for 72 hrs by WST1 assay; type: functional, cell-based
[19] = biological target: NAD(P)H dehydrogenase [quinone] 1 (Homo sapiens) (UniProt P15559); assay: Inhibition of NQO1 in human C32 cells assessed as effect on Bcl2 expression at 0.5 times of IC50 incubated for 24 hrs by RT-PCR; type: cell-based; procedure, shortened: as §1
[20] = biological target: NAD(P)H dehydrogenase [quinone] 1 (Homo sapiens) (UniProt P15559); assay: Inhibition of NQO1 in human A549 cells assessed as increase in TP53 expression at 0.5 times of IC50 incubated for 24 hrs by RT-PCR; type: cell-based; procedure, shortened: as §1
[21] = biological target: NAD(P)H dehydrogenase [quinone] 1 (Homo sapiens) (UniProt P15559); assay: Inhibition of NQO1 in human A549 cells assessed as increase in BAX expression at 0.5 times of IC50 incubated for 24 hrs by RT-PCR; type: cell-based; procedure, shortened: as §1
[22] = biological target: NAD(P)H dehydrogenase [quinone] 1 (Homo sapiens) (UniProt P15559); assay: Inhibition of NQO1 in human A549 cells assessed as decrease in Bcl2 expression at 0.5 times of IC50 incubated for 24 hrs by RT-PCR; type: cell-based; procedure, shortened: as §1
[23] = biological target: NAD(P)H dehydrogenase [quinone] 1 (Homo sapiens) (UniProt P15559); assay: Inhibition of NQO1 in human C32 cells assessed as decrease in Bcl2 expression at 0.5 times of IC50 incubated for 24 hrs by RT-PCR; type: cell-based; procedure, shortened: as §1
[24] = Homo sapiens, MDA-MB-231, 72 h, read-out: IC50
[25] = Homo sapiens, SNB-19, 72 h, read-out: IC50

NAD(P)H dehydrogenase [quinone] 1 (Homo sapiens), sequence (P15559 whole entry): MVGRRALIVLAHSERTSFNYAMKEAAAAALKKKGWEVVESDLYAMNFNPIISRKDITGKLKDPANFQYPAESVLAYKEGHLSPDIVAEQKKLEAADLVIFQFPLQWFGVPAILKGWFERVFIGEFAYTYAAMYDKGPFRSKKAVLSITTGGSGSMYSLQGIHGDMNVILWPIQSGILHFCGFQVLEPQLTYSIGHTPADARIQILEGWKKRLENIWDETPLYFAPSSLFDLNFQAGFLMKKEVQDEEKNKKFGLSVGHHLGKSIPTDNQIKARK

Row | Compound | Activity [1] | Activity [2] | Ratio (C32 [3]) | IC50 (T47D) [µM] | Activity [4] | Activity [5] | IC50 (MCF7 [6]) [µM] | Activity [7] | Activity [8] | Activity (MCF7 [9]) | IC50 (COLO-829) [µM] | Activity [10] | Activity (A549 [11]) | IC50 (A549 [12]) [µM] | Activity [13] | IC50 (C32 [14]) [µM] | Activity [16] | Activity [17] | Activity [18] | Activity [20] | further results
1 | C#CC(=O)OC[C@]12CC[C@@H](C(=C)C)[C@@H]1[C@H]1CC[C@@H]3[C@@]4(C)CC[C@H](OC5=C(Cl)C(=O)c6cccnc6C5=O)C(C)(C)[C@@H]4CC[C@@]3(C)[C@]1(C)CC2 | Active | Active | 4 - 5 | 99.4 | Active | Active | 14.2 | Active | Active | Active | 6.67 | Active | Active | 0.45 | Active | 1.27 | inactive | Active | Active | Active | Activity [15]: inactive; IC50 (MDA-MB-231; [24]): 2.43 µM; IC50 (SNB-19; [25]): 42 µM; Activity [19]: inactive; Activity [21]: Active
2 | C=C(C)[C@@H]1CC[C@]2(COC(C)=O)CC[C@]3(C)[C@H](CC[C@@H]4[C@@]5(C)CC[C@H](OC6=C(Cl)C(=O)c7ccccc7C6=O)C(C)(C)[C@@H]5CC[C@]43C)[C@@H]12 | Active | Active | 4 - 5 | 12.3 | Active | Active | 8.72 | Active | Active | Active | 0.13 | Active | Active | 0.77 | Active | 1.72 | inactive | Active | Active | Active | Activity [15]: inactive; IC50 (MDA-MB-231; mda-mb-231): Not Active; IC50 (SNB-19; [25]): 7.54 µM; Activity [19]: inactive; Activity [21]: Active
3 | C=C(C)[C@@H]1CC[C@]2(COC(C)=O)CC[C@]3(C)[C@H](CC[C@@H]4[C@@]5(C)CC[C@H](OC6=C(Cl)C(=O)c7ccc(C)nc7C6=O)C(C)(C)[C@@H]5CC[C@]43C)[C@@H]12 | Active | Active | 4 - 5 | 11.3 | Active | Active | 1.58 | Active | Active | Active | 4.68 | Active | Active | 0.59 | Active | 6.52 | inactive | Active | Active | Active | Activity [22]: Active; Activity [23]: Active; IC50 (MDA-MB-231; [24]): 0.9 µM; IC50 (SNB-19; snb-19): Not Active; Activity [21]: Active
